Reference: paper PMC6086215 (Photoacoustics, 2018)

Tests used:
[1] = test system: tumor, brain, lung, liver, kidneys, heart and spleen; assay: Ex vivo optical imaging of harvested organs and tumors; format: in vivo, BALB/c nu/nu mice; conditions: 24 h post-injection, 200 nmol i.v., harvested organs, n = 5/group
Method in brief: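 Nude mice bearing s.c. right-flank xenografts (5 million A431 or 2 million U-87MG cells, ~14 days) received 200 nmol test compound or parent dye in 0.2 mL i.v. via the tail vein (n=5/group). At the end, FITC-albumin (100 mg/kg i.v.) was given 5 min before sacrifice. Tumor and organs were excised for optical imaging, with tumor ROIs and no background correction.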

[2] = Absolute fluorescence quantum yield; format: physicochemical; conditions: Seronorm vs glucose solution
[3] = no reference given, cited from earlier work
U-87MG tumors = assay: Fluorescence microscopy of U-87MG tumor cryosections; format: in vivo, BALB/c nu/nu mice; conditions: U-87MG tumors excised 24 h after injection
Method in brief: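 U-87MG tumors were excised 24 h after i.v. test compound or parent dye, with FITC-albumin given 5 min before sacrifice to estimate permeability. Tumors were embedded in OCT, fresh-frozen in ice-cold isopentane, and cryosectioned. Probe and FITC distribution were viewed by fluorescence stereomicroscopy.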

[4] = In vitro photoacoustic spectra and signal vs concentration in agar phantom; format: physicochemical; conditions: in glucose solution 5.5% and serum; spectra 680–970 nm, step 5 nm
Method in brief: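 Dyes were diluted in 5.5% glucose (plus 5% DMSO for the conjugate) or incubated 1 h at RT in human serum (HSA 47.8 g/L). Samples were loaded in PE-100 tubes in 2% agar phantoms and read at 21 MHz, 40 dB gain, persistence 3, 680–970 nm in 5 nm steps. Signals were normalized to diluted India ink. Peak signal was plotted against concentration and slopes (μM−1) compared. Data are mean ± SD.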

[5] = test system: U-87MG tumors (high αvβ3 expression); assay: In vivo photoacoustic imaging of tumor uptake, U-87MG xenograft; parameters: species or system BALB/c nu/nu mice; conditions: U-87MG tumor bearing mice, n = 5/group

For `CC1(C)C(/C=C/C=C/C=C/C=C2\N(CCCCS(=O)(=O)O)c3ccc4ccccc4c3C2(C)C)=[N+](CCCCS(=O)(=O)[O-])c2ccc3ccccc3c21` [ICG, Indocyanine green], the “ex vivo optical imaging, organ distribution” value [1] is given as “accumulated mainly in liver and kidney”, the “increase of fluorescence efficiency in Seronorm compared to glucose solution” value [2] is given as 5 fold and the blood half-life ([3]; in human) is given as 3 to 5 min. The photostability [3] was “low photostability”, the “solubility in aqueous media” value [3] was “low solubility in aqueous media with strong tendency to form aggregates” and the “microscopic fluorescence distribution in tumor cryosections” value (U-87MG tumors) was “only a patchy and weak signal”. For the same molecule, the maximum photoacoustic peak [4] was 800 nm, the “time of peak photoacoustic signal in tumor post-injection” value ([5]; 200 nmol i.v. tail vein) was 15 min and the “photoacoustic signal reduction at 60 min compared to 15 min” value ([5]; 200 nmol i.v.) was 70%.
